Experimental data published in ChEMBL document CHEMBL4145466, “Design, synthesis, and biological evaluation of novel combretastatin A-4 thio derivatives as microtubule targeting agents” (Eur J Med Chem, 2018).

Key:
[1] = system: HeLa; experiment: Cytotoxicity against human HeLa cells after 48 hrs by MTT assay; type: functional, cell-based
Outline: (§1)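 Cells in DMEM with 10% FBS were plated at 2 × 10^4 per well and left overnight, then treated for 48 h at 0.6–20 µM (six concentrations) from 10 mM DMSO stocks. MTT was added for 2 h, and formazan was dissolved in DMSO and read at 570 nm. Viability was expressed as % of control, with IC50 taken from dose-response curves. Results are mean ± SD of three independent experiments.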

[2] = Inhibition of porcine tubulin polymerization after 1 hr by spectrophotometric analysis; design: species or system Sus scrofa
Outline: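 Polymerization was started by shifting from 4 °C to 37 °C, and absorbance was followed at 37 °C for 60 min. The vehicle served as control.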

[3] = Cytotoxicity against human CCD39Lu cells after 48 hrs by MTT assay; type: cell-based; outline: as §1
[4] = system: MCF7; experiment: Cytotoxicity against human MCF7 cells after 48 hrs by MTT assay; type: functional, cell-based; conditions: MCF7, 48 h; outline: as §1
[5] = system: A-431; experiment: Cytotoxicity against human A431 cells after 48 hrs by MTT assay; type: functional, cell-based; conditions: A-431, 48 h; outline: as §1
[6] = system: SK-OV-3; experiment: Cytotoxicity against human SKOV3 cells after 48 hrs by MTT assay; type: functional, cell-based; conditions: SK-OV-3, 48 h; outline: as §1
[7] = system: HaCaT; experiment: Cytotoxicity against human HaCaT cells after 48 hrs by MTT assay; type: cell-based; outline: as §1
[8] = system: A549; experiment: Cytotoxicity against human A549 cells after 48 hrs by MTT assay; type: functional, cell-based; conditions: A549, 48 h
[9] = system: MDA-MB-231; experiment: Cytotoxicity against human MDA-MB-231 cells after 48 hrs by MTT assay; type: functional, cell-based; conditions: MDA-MB-231, 48 h; outline: as §1

`COc1cc(-c2ncn(C)c2-c2ccccc2SC)cc(OC)c1OC` showed an IC50 [1] greater than 20 µM, an IC50 [2] greater than 10 µM and an IC50 [3] greater than 20 µM. It also gave an IC50 [4] of 2.29 µM, an IC50 [5] greater than 20 µM and an IC50 [6] greater than 20 µM. The IC50 [7] was greater than 20 µM, the IC50 [8] was greater than 20 µM and the IC50 [9] was greater than 20 µM.

`COc1cc(/C=C\c2ccccc2SC)cc(OC)c1OC` showed an IC50 [1] of 11.7 µM, an IC50 [2] greater than 10 µM and an IC50 [3] greater than 20 µM. It also gave an IC50 [4] of 2.35 µM, an IC50 [5] of 8.22 µM and an IC50 [6] of 14.1 µM. The IC50 [7] was 12.8 µM, the IC50 [8] was greater than 20 µM and the IC50 [9] was 14.2 µM.

In the case of `COc1cc(-c2ncn(C)c2-c2cc(Br)c(SC)c(OC)c2)cc(OC)c1OC`, the IC50 [1] is reported as 8.18 µM, the IC50 [2] is reported as greater than 10 µM and the IC50 [3] is reported as 6.13 µM. It also gave an IC50 [4] of 2.51 µM, an IC50 [5] of 16.6 µM and an IC50 [6] greater than 20 µM. It also gave an IC50 [7] greater than 20 µM, an IC50 [8] greater than 20 µM and an IC50 [9] greater than 20 µM.

`COc1cc(/C=C\c2cccc(OC)c2SC)cc(OC)c1OC` showed an IC50 [1] of 6.18 µM, an IC50 [2] greater than 10 µM and an IC50 [3] greater than 20 µM. It also gave an IC50 [4] of 0.65 µM, an IC50 [5] of 3.61 µM and an IC50 [6] of 14.5 µM. It also gave an IC50 [7] of 9.56 µM, an IC50 [8] greater than 20 µM and an IC50 [9] of 11.7 µM.

Work on `COc1ccc(-c2c(-c3cc(Br)c(OC)c(OC)c3)ncn2C)cc1SC` yielded an IC50 [1] greater than 20 µM, an IC50 [2] greater than 10 µM and an IC50 [3] greater than 20 µM. It also gave an IC50 [4] of 5.24 µM, an IC50 [5] greater than 20 µM and an IC50 [6] greater than 20 µM. The IC50 [7] was greater than 20 µM, the IC50 [8] was greater than 20 µM and the IC50 [9] was greater than 20 µM.

`COc1cc(-c2c(-c3cc(Br)c(OC)c(OC)c3)ncn2C)ccc1SC` gave an IC50 [1] greater than 20 µM, an IC50 [2] greater than 10 µM and an IC50 [3] of 19.3 µM. The IC50 [4] was 2.2 µM, the IC50 [5] was 13.6 µM and the IC50 [6] was greater than 20 µM. It also gave an IC50 [7] greater than 20 µM, an IC50 [8] greater than 20 µM and an IC50 [9] of 15.5 µM.

With `COc1ccc(-c2ocnc2-c2cc(Br)c(OC)c(OC)c2)cc1OC` the IC50 [1] was 0.07 µM, the IC50 [2] was 4.8 µM and the IC50 [3] was greater than 20 µM. It also gave an IC50 [4] of 6.1 µM, an IC50 [5] of 12.3 µM and an IC50 [6] of 0.26 µM. For the same compound, the IC50 [7] was 10.1 µM, the IC50 [8] was 0.5 µM and the IC50 [9] was 7.83 µM.

In the case of `COc1cc(-c2ocnc2-c2cc(Br)c(OC)c(OC)c2)ccc1SC`, the IC50 [1] is reported as 0.44 µM, the IC50 [2] is reported as 1.54 µM and the IC50 [3] is reported as greater than 20 µM. It also gave an IC50 [4] of 2.48 µM, an IC50 [5] of 0.41 µM and an IC50 [6] of 1.03 µM. The IC50 [7] was 0.26 µM, the IC50 [8] was greater than 20 µM and the IC50 [9] was 0.76 µM.

Work on `COc1cc(/C(=C\c2ccccc2SC)C(=O)O)cc(OC)c1OC` yielded an IC50 [1] greater than 20 µM, an IC50 [2] greater than 10 µM and an IC50 [3] greater than 20 µM. It also gave an IC50 [4] of 1.84 µM, an IC50 [5] greater than 20 µM and an IC50 [6] greater than 20 µM. For the same compound, the IC50 [7] was greater than 20 µM, the IC50 [8] was greater than 20 µM and the IC50 [9] was greater than 20 µM.

In the case of `COc1cc(-c2ncoc2-c2ccccc2SC)cc(OC)c1OC`, the IC50 [1] is reported as 7.33 µM, the IC50 [2] is reported as 0.86 µM and the IC50 [3] is reported as greater than 20 µM. The IC50 [4] was 1.43 µM, the IC50 [5] was greater than 20 µM and the IC50 [6] was greater than 20 µM. It also gave an IC50 [7] greater than 20 µM, an IC50 [8] greater than 20 µM and an IC50 [9] greater than 20 µM.

With `COc1ccc(-c2ocnc2-c2cc(OC)c(OC)c(OC)c2)cc1S` the IC50 [1] was 4.44 µM, the IC50 [2] was 2.97 µM and the IC50 [3] was greater than 20 µM. For the same compound, the IC50 [4] was 2.11 µM, the IC50 [5] was 1.22 µM and the IC50 [6] was 3.18 µM. It also gave an IC50 [7] of 1.28 µM, an IC50 [8] greater than 20 µM and an IC50 [9] of 2.87 µM.

`COc1cc(/C(=C\c2cccc(OC)c2SC)C(=O)O)cc(OC)c1OC` gave an IC50 [1] greater than 20 µM, an IC50 [2] greater than 10 µM and an IC50 [3] greater than 20 µM. The IC50 [4] was 0.95 µM, the IC50 [5] was greater than 20 µM and the IC50 [6] was greater than 20 µM. It also gave an IC50 [7] greater than 20 µM, an IC50 [8] greater than 20 µM and an IC50 [9] greater than 20 µM.

`COc1ccc(-c2c(-c3cc(OC)c(SC)c(OC)c3)ncn2C)cc1O` gave an IC50 [1] of 0.39 µM, an IC50 [2] of 6.67 µM and an IC50 [3] greater than 20 µM. For the same compound, the IC50 [4] was 1.63 µM, the IC50 [5] was 0.43 µM and the IC50 [6] was 1.72 µM. It also gave an IC50 [7] of 0.5 µM, an IC50 [8] greater than 20 µM and an IC50 [9] of 0.39 µM.

`COc1cc(-c2ocnc2-c2cc(OC)c(OC)c(OC)c2)ccc1SC` showed an IC50 [1] of 0.645 µM, an IC50 [2] of 1.62 µM and an IC50 [3] greater than 20 µM. For the same compound, the IC50 [4] was 0.6 µM, the IC50 [5] was 0.43 µM and the IC50 [6] was 1.48 µM. For the same compound, the IC50 [7] was 0.43 µM, the IC50 [8] was greater than 20 µM and the IC50 [9] was 0.85 µM.

`COc1cc(-c2ncoc2-c2cc(Br)c(SC)c(OC)c2)cc(OC)c1OC` gave an IC50 [1] greater than 20 µM, an IC50 [2] greater than 10 µM and an IC50 [3] greater than 20 µM. The IC50 [4] was 1.42 µM, the IC50 [5] was greater than 20 µM and the IC50 [6] was greater than 20 µM. It also gave an IC50 [7] of 16.7 µM, an IC50 [8] greater than 20 µM and an IC50 [9] of 17.9 µM.
